Measurements from ChEMBL document CHEMBL4196166 (J Med Chem, 2018).
Active and inactive are the calls of the source. The calls are words filed in the database; no cut-off is given here.

Experiments:
Homo sapiens [1] = test: Antimetastatic activity against human PSC xenografted in BALB/c nu/nu mouse co-implanted with human AsPC1 cells assessed as reduction in metastasis lesions in liver at 10 mg/kg/day, ip measured after 28 days post first dose by haematoxylin and eosin staining-based microscopic analysis; format: functional, organism-based
How it was run: (§1)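 Female athymic BALB/c nu/nu mice, 6–8 weeks old. 1×10^6 AsPC-1 and 1×10^6 human pancreatic stellate cells in 50 µL PBS injected into the pancreatic tail. Treatment randomized on day 7 (n = 4/group) for 4 weeks: 10 mg/kg/day ip in 50 mM sodium acetate pH 5.5/10% DMSO/1% Kolliphor HS-15, or gemcitabine 75 mg/kg by oral gavage twice weekly, or vehicle. At kill, liver scored for visible macrometastases, fixed in formalin, and 4 µm sections stained with H&E. Chi-square test.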

[2] = target: Complement C1s subcomponent (Homo sapiens) (UniProt P09871); test: Inhibition of C1S (unknown origin) at 10 nM to 33.3 uM after 30 mins by gel-based ABPP assay
[3] = target: Transmembrane protease serine 11D (Homo sapiens) (UniProt O60235); test: Inhibition of transmembrane protease serine 11D (unknown origin) at 10 nM to 33.3 uM after 30 mins by gel-based ABPP assay
[4] = target: Lysosomal Pro-X carboxypeptidase (Homo sapiens) (UniProt P42785); test: Inhibition of prolylcarboxypeptidase (unknown origin) at 10 nM to 33.3 uM after 30 mins by gel-based ABPP assay
Trypsin [5] = target: T1, Trypsin (Homo sapiens, UniProt P07477+P07478+P35030); test: Inhibition of trypsin (unknown origin) at 10 nM to 33.3 uM after 30 mins by gel-based ABPP assay; format: protein assay
ASPC1 [6] = test: Antimetastatic activity against human AsPC1 cells xenografted in BALB/c nu/nu mouse co-implanted with human PSC assessed as reduction in metastasis lesions in liver at 10 mg/kg/day, ip measured after 28 days post first dose by haematoxylin and eosin staining-based microscopic analysis; format: functional, organism-based; how it was run: as §1
Plasminogen = Plasminogen (Homo sapiens, UniProt P00747); test: Inhibition of plasmin (unknown origin) at 10 nM to 33.3 uM after 30 mins by gel-based ABPP assay
Homo sapiens [7] = test: Antitumor activity against human AsPC1 cells xenografted in BALB/c nu/nu mouse co-implanted with human PSC assessed as reduction in tumor volume at 10 mg/kg/day, ip measured after 28 days post first dose; format: functional, organism-based
How it was run: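 Orthotopic AsPC-1 plus human stellate cell co-implant (1×10^6 each) in the pancreatic tail of female nude BALB/c nu/nu mice. From day 7, dosed for 4 weeks (n = 4/group) with 10 mg/kg/day ip in acetate pH 5.5/DMSO/Kolliphor vehicle, or gemcitabine 75 mg/kg gavage twice weekly. Tumors resected at 4 weeks after first injection and measured with calipers by two observers. Volume = 1/2(length×breadth×width). Mean ± SEM.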

ASPC1 [8] = test: Antimetastatic activity against human AsPC1 cells xenografted in BALB/c nu/nu mouse co-implanted with human PSC assessed as reduction in metastasis lesions in liver at 10 mg/kg/day, ip measured after 28 days post first dose by microscopic analysis; format: functional, organism-based; how it was run: as §1
Trypsin [9] = target: T1, Trypsin; test: Inhibition of trypsin (unknown origin) using chromogenic H-D-Ile-L-Pro-L-Arg-p-nitoraniline as substrate by […]; format: protein assay
[10] = target: Adenosine receptor A2a (Homo sapiens) (UniProt P29274); test: Displacement of [3H]ZM241385 from human wild type adenosine A2A receptor at 10 uM
How it was run: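 Compounds tested at 10 µM for displacement of 2.5 nM [3H]ZM241385 from human wild-type A2A receptor. Total binding taken without inhibitor. Nonspecific binding defined with 100 µM NECA. At least three independent experiments, each in duplicate. Mean ± SEM.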

Chain of Adenosine receptor A2a (Homo sapiens) (P29274 whole entry): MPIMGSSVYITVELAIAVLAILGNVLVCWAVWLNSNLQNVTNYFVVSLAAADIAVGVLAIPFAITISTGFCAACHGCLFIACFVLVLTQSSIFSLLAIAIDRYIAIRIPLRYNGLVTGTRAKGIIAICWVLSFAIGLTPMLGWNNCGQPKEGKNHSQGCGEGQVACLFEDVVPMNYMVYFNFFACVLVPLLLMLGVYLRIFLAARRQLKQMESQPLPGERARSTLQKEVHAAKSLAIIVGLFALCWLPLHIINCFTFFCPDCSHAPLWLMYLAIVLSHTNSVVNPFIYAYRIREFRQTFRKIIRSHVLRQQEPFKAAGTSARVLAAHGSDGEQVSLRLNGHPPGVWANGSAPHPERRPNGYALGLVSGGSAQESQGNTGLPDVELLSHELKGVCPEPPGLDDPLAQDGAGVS
Chain of Lysosomal Pro-X carboxypeptidase (Homo sapiens) (P42785 whole entry): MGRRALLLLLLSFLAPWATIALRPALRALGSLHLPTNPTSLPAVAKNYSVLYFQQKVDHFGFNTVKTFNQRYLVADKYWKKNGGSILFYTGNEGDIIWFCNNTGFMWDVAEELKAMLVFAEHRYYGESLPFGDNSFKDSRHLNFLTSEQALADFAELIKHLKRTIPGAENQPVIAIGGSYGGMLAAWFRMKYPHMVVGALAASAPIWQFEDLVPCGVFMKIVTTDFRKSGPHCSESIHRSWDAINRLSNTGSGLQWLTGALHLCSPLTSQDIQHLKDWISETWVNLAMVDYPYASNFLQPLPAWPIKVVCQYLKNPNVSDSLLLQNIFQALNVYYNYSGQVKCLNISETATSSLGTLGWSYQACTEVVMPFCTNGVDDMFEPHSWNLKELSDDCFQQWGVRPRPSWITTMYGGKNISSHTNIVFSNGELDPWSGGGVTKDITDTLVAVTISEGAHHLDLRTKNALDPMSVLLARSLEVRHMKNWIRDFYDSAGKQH
Chain of Plasminogen (P00747 97-580 limits assumed): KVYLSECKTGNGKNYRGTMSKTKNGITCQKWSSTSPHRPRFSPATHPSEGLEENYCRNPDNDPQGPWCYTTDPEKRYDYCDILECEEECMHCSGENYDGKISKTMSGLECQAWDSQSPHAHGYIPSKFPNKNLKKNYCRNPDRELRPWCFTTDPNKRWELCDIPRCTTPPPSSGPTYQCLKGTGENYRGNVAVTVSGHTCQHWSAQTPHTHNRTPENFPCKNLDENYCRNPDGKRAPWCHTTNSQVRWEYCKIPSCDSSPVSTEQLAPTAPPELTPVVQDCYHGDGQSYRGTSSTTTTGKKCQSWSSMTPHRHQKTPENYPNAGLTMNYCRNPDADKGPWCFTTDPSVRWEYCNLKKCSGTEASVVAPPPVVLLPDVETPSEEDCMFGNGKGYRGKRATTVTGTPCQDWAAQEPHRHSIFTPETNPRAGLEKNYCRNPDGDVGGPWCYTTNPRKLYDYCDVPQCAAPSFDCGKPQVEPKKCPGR
Chain of Plasminogen (P00747 581-810 limits assumed): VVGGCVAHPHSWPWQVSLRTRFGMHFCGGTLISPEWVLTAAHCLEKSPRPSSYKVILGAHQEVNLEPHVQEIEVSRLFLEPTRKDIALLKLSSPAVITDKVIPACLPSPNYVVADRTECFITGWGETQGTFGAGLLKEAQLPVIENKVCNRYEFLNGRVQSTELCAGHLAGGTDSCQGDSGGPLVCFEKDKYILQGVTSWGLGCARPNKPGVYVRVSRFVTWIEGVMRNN
Chain of Transmembrane protease serine 11D (Homo sapiens) (O60235 1-186 limits assumed): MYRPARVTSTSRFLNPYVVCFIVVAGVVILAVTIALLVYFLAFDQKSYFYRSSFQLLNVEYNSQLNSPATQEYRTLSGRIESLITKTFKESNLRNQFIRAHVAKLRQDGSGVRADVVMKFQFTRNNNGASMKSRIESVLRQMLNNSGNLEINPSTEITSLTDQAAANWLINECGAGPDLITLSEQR
Chain of Transmembrane protease serine 11D (Homo sapiens) (O60235 187-418 limits assumed): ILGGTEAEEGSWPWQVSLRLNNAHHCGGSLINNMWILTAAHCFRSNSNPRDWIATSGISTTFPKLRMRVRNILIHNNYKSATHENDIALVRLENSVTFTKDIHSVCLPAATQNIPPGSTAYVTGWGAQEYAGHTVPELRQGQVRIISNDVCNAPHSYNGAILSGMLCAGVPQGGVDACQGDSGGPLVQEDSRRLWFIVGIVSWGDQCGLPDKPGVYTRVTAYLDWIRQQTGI
Chain of Complement C1s subcomponent (Homo sapiens) (P09871 16-437 limits assumed): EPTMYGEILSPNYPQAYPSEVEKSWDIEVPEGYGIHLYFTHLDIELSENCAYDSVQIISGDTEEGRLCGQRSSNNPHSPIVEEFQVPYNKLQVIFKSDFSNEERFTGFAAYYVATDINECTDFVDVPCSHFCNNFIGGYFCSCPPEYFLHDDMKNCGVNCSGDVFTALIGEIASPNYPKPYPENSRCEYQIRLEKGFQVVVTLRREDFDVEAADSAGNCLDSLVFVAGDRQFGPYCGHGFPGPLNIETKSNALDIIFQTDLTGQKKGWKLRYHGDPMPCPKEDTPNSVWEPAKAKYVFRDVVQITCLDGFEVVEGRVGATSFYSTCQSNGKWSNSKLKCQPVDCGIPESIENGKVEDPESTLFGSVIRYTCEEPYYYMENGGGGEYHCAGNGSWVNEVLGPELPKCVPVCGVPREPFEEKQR
Chain of Complement C1s subcomponent (Homo sapiens) (P09871 438-688 limits assumed): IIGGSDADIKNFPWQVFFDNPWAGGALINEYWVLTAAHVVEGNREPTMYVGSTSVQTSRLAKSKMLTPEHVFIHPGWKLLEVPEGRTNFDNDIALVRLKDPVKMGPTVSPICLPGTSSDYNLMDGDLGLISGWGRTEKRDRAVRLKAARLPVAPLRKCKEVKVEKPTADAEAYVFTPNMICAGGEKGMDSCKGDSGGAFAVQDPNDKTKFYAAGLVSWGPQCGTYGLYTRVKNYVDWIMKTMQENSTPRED

Structure (SMILES)	Activity (Homo sapiens [1])	inhibition [2]	inhibition [3]	inhibition [4]	inhibition (Trypsin [5])	Activity (ASPC1 [6])	inhibition (Plasminogen)	Activity (Homo sapiens [7])	Activity (ASPC1 [8])	IC50 (Trypsin [9])	inhibition [10]
COc1ncc(-c2nc(C(=O)NC(=N)N)c(N)nc2N2CCCCCC2)cn1	Active	Active	Active	Active	Active	Active	Active	Active	Active		
N=C(N)NC(=O)c1nc(-c2cc3ccccc3o2)c(N2CCCCCC2)nc1N					Active			Active	Active	> 10 µM	
N=C(N)NC(=O)c1nc(Cl)c(N2CCCCCC2)nc1N [N,N-HEXAMETHYLENEAMILORIDE]										> 10 µM	Active
